Like-named read-outs stand apart in the source and are kept apart here. Marks after values point to notes of the source that are not given here.
How the values were obtained:
HEK293 cells = assay: MTT cell viability, HEK293; assay type: cell-based, human; settings: for % resistant: plateau of biphasic curve fit, mean ± SEM; for concentration required to impact the remaining (resistant) cells: biphasic viability profile
In short: (§1)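 Cells seeded at 1.1 × 10^5/well in complete medium; 1 h later, medium with a range of test compound concentrations added for 48 h at 37 °C, 5% CO2. Vehicle is DMSO-only medium (100%), and compound medium without cells is background (0%). MTT 1 mg/mL in Dulbecco's PBS for 90 min; formazan dissolved in DMSO, A570. Biphasic curves fitted to a 2-site model: plateau gives % resistant, with a LogEC50 per phase. n = 5.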

ENT2KO cells = assay: MTT cell viability, ENT2KO; assay type: cell-based, human; settings: 48 h; for % resistant: plateau of biphasic curve fit
In short: as §1

ENT1KO cells = assay: MTT cell viability, ENT1KO; assay type: cell-based, human; settings: 48 h; for % resistant: ENT1KO, plateau of biphasic curve fit; for EC50: Homo sapiens
In short: as §1

E1E2KO cells = assay: MTT cell viability, E1E2KO; assay type: cell-based, human; settings: 48 h; for % resistant: E1E2KO, plateau of biphasic curve fit; for EC50: Homo sapiens
In short: as §1

ENT2 [1] = molecular target: T1, ENT2 (Homo sapiens, UniProt Q14542); assay: Inhibition of [3H]2-chloroadenosine uptake in ENT1KO cells; assay type: cell-based
T1 sequence (Q14542 1-456): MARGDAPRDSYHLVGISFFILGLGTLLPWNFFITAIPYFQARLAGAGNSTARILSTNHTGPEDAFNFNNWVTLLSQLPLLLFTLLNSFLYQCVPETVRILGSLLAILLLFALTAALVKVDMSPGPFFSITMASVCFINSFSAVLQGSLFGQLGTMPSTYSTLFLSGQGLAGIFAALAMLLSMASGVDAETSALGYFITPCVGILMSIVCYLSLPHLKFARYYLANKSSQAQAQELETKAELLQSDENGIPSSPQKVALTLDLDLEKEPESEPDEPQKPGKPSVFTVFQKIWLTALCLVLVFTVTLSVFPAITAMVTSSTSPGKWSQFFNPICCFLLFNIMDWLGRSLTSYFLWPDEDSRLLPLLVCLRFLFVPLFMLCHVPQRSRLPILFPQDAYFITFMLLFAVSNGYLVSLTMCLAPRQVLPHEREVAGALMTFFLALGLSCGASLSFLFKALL

ENT1 and ENT2 = assay type: cell-based, human; settings: HEK293 cells; 10 μM substrate, 15 s uptake; printed as logIC50 (negative)
ENT1 [2] = molecular target: T2, ENT1 (Homo sapiens, UniProt Q99808); assay: Inhibition of [3H]2-chloroadenosine uptake in ENT2KO cells; assay type: cell-based; settings: comparison of ENT2KO cells (ENT1) with ENT1KO cells (ENT2)
T2 sequence (Q99808 1-456): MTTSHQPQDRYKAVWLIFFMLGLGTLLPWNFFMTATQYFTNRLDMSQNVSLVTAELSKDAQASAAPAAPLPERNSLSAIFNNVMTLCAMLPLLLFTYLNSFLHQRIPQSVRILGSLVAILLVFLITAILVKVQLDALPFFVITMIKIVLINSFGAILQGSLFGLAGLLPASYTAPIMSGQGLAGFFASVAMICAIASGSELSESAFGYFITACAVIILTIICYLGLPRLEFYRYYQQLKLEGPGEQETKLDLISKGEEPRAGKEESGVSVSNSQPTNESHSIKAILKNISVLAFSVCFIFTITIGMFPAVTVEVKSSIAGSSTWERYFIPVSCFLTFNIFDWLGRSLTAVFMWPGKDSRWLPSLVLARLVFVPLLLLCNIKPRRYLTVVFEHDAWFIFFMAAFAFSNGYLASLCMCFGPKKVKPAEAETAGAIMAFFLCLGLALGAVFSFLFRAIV

ENT1 [3] = molecular target: T2, ENT1; assay: [3H]2-chloroadenosine transport kinetics, ENT1-mediated uptake; assay type: cell-based; settings: for Vmax of ENT1-mediated uptake: 10 s uptake
In short: (§2)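 Trypsin/EDTA-detached cells were suspended in sodium-free N-methylglucamine buffer, pH 7.4, with 0.1% DMSO, 100 nM NBMPR or 5 mM adenosine, 15 min at room temperature. Uptake of varied [3H]2-chloroadenosine ran 10 s and was stopped by spinning through silicone:mineral oil; NaOH-digested pellets were scintillation-counted. Cell volume came from [3H]-water. ENT2 = NBMPR minus adenosine condition; ENT1 = mediated minus ENT2. Michaelis-Menten Km/Vmax; 5 experiments, duplicate.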

ENT2 [4] = molecular target: T1, ENT2; assay: [3H]2-chloroadenosine transport kinetics, ENT2-mediated uptake; assay type: cell-based
In short: as §2

[5] = read-out: LogEC50-1 (converted)
[6] = read-out: LogEC50-2 (converted)

Compound	% resistant (HEK293 cells; 48 h, n = 5)	% resistant (ENT2KO cells)	% resistant (ENT1KO cells)	EC50 (ENT1KO cells; [5]) [µM]	% resistant (E1E2KO cells)	EC50 (E1E2KO cells; [5]) [µM]	concentration required to impact the remaining (resistant) cells (HEK293 cells) [µM]	other results
O=c1[nH]cc(F)c(=O)[nH]1 [5-fluorouracil]	Monophasic	Monophasic	Monophasic	8.51	48 ± 10%	7.76	–	EC50 (E1E2KO cells; [6]): 1070 µM
Sc1ncnc2nc[nH]c12 [6-mercaptopurine]	–	41 ± 3%	66 ± 4 ^b %	2.95	70 ± 4 ^b %	26.3	> 300	–
Nc1nc2nc[nH]c2c(=S)[nH]1 [6-thioguanine]	–	25 ± 5%	10 ± 3%	1.7	Monophasic	77.6	> 300	–
Nc1nc(Cl)nc2c1ncn2[C@H]1C[C@H](O)[C@@H](CO)O1 [Cladribine, cladribine]	Monophasic	Monophasic	Monophasic	3.98	Monophasic	16.6	–	LogEC50-1 (HEK293 cells; 48 h, high affinity phase, given as logEC50 (negative)): −5.11 ± 0.07; LogEC50-1 (ENT2KO cells; high affinity phase, given as logEC50 (negative)): −4.51 ± 0.07 ^b
Nc1nc(Cl)nc2c1ncn2[C@@H]1O[C@H](CO)[C@@H](O)[C@@H]1F [Clofarabine, clofarabine]	21 ± 2%	70 ± 3 ^b %	6 ± 2 ^b %	0.174	Monophasic	138	> 300	Ki (ENT2 [1]): 75 ± 49 µM; % resistant (HEK293 cells; 48 h, n = 5, listed as clofarabine): approximately 20%; sensitivity of ENT2KO cells to the drug (ENT2KO cells): almost completely resistant
Nc1ccn([C@@H]2O[C@H](CO)[C@@H](O)[C@@H]2O)c(=O)n1 [Cytarabine, cytarabine]	51 ± 2%	Monophasic	37 ± 3 ^b %	2.34	Monophasic	–	> 300	sensitivity of ENT2KO cells to the drug (ENT2KO cells): almost completely resistant; EC50 (ENT1KO cells; [6]): 4570 µM; EC50 (E1E2KO cells; [6]): 11200 µM
OCCN(CCO)c1nc(N2CCCCC2)c2nc(N(CCO)CCO)nc(N3CCCCC3)c2n1 [DY, Dipyridamole]	–	–	–	–	–	–	–	IC50 (ENT2 [1]): 0.501 µM; logIC50, monophasic inhibition of [3H]2-chloroadenosine uptake (ENT1 and ENT2): −6.6 ±.01 M
COc1cc(C(=O)OCCCN2CCCN(CCCOC(=O)c3cc(OC)c(OC)c(OC)c3)CC2)cc(OC)c1OC [Dilazep, dilazep]	–	–	–	–	–	–	–	IC50 (ENT2 [1]): 6.31 µM
Nc1ccn([C@@H]2O[C@H](CO)[C@@H](O)C2(F)F)c(=O)n1 [Gemcitabine, gemcitabine]	33 ± 4%	76 ± 3 ^b %	14 ± 2 ^b %	0.0427	Monophasic	–	> 300	sensitivity of ENT2KO cells to the drug (ENT2KO cells): almost completely resistant; EC50 (ENT1KO cells; [6]): 468 µM; EC50 (E1E2KO cells; [6]): 1820 µM
Nc1nc2c(ncn2[C@@H]2O[C@H](CO)[C@@H](O)[C@H]2O)c(=O)[nH]1 [Guanosine, guanosine]	–	–	–	–	–	–	–	relative affinity for ENT1 versus ENT2 (ENT1 [2]): significantly higher affinity for ENT1 over ENT2
O=[N+]([O-])c1ccc(CSc2ncnc3c2ncn3[C@@H]2O[C@H](CO)[C@@H](O)[C@H]2O)cc1 [NBMPR, nitrobenzylmercaptopurine riboside (nitrobenzylthioinosine)]	–	–	–	–	–	–	–	concentration required to obtain any inhibition of [3H]2-chloroadenosine uptake (ENT2 [1]; ENT1KO cells): > 1 µM; logIC50, inhibition of [3H]2-chloroadenosine uptake (ENT2 [1]; ENT1KO cells, 10 μM substrate, 15 s uptake, printed as logIC50 (negative)): ~−5.5 ± 0.1 M
Nc1ncnc2c1ncn2[C@@H]1O[C@H](CO)[C@@H](O)[C@@H]1O [Vidarabine]	–	–	–	–	–	–	–	Ki (ENT2 [1]): 60 ± 24 µM
[3H]c1nc2c(N)nc(Cl)nc2n1[C@@H]1O[C@H](CO)[C@@H](O)[C@H]1O [[^3H]2-chloroadenosine, [8-^3H]2-Chloroadenosine]	–	–	–	–	–	–	–	ENT1-mediated uptake (ENT1 [3]; E1E2KO cells): no ENT1-mediated or ENT2-mediated uptake; Vmax of ENT1-mediated uptake (ENT1 [3]; ENT2KO cells): 4.8 ± 0.6 pmol/μL per second; Vmax of ENT1-mediated uptake (ENT1 [3]; HEK293 cells): 3.2 ± 0.3 pmol/μL per second; ENT2-mediated uptake (ENT2 [4]; E1E2KO cells): no ENT1-mediated or ENT2-mediated uptake; ENT2-mediated uptake (ENT2 [4]; ENT2KO cells): no detectable ENT2-mediated uptake

— PMC12799549 (Drug Metabolism and Disposition, 2025)
